Among the data in ChEMBL document CHEMBL4400529, “Structure-based drug design, synthesis, In vitro, and In vivo biological evaluation of indole-based biomimetic analogs targeting estrogen receptor-α inhibition” (Eur J Med Chem, 2019) are Activity and IC50 values, retold here.

The term IC50 denotes the concentration that gives 50% inhibition.

SMILES strings stand for the structures. Active and inactive are the calls of the source. No cut-off for these calls is given here.

A short description of data set [1]: Acute toxicity in Swiss albino mouse assessed induction of mortality at 10 mg/mouse, ip dosed once weekly. To be noted: in vivo. It is filed as organism-based. In short, it runs like this: (§1)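 Normal female-strain-unspecified mice got a single i.p. dose of 10 mg/mouse. They were watched for 7 days for short-term acute toxic signs, behavioural changes and mortality.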

Data set [2] concerns Mus musculus. Briefly: Decrease in ER-alpha protein expression in tumors of Swiss albino mouse mouse implanted with mouse EAC cells at 10 mg/mouse, ip dosed once weekly starting 5 days after inoculation by immunohistochemical analysis relative to control. It is filed as functional. Further details: scale not given: the % may be the effect or the level left. In short, it runs like this:
(§2)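 Tumors from the EAC mouse model after 15 days of treatment were stained by avidin-biotin immunoperoxidase using an anti-ER-α monoclonal antibody (1:100 in PBS), detected with DAB and counterstained with Mayer's hematoxylin. A section without primary antibody served as negative control. Percentage of positive cells estimated in 10 random fields per section per animal. Mean ± SD, n=10.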

A further data set concerns MCF7. Briefly: Antiproliferative activity against human MCF7 cells after 24 hrs by MTT assay. It counts as functional, cell-based. To be noted: MCF7, 24 h. The essentials: (§3)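 Cells from ATCC, subcultured by an earlier reported method, then exposed to 5-fold serial dilutions in triplicate for 24 h. Cells were washed with PBS, given MTT for 2 h, then dissolved in DMSO. Absorbance read at 570 nm.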

The subject of the next data set is T47D. Briefly: Antiproliferative activity against human T47D cells after 24 hrs by MTT assay. It counts as functional, cell-based. In short, it runs like this: as §3
(Formazan colour is commonly taken as a measure of viable cells.)

In data set [3] the test system is Ehrlich. Briefly: Antitumor activity against mouse EAC cells implanted in Swiss albino mouse assessed as reduction in tumor volume at 5 mg/mouse, ip dosed once weekly starting 5 days after inoculation and measured on 15 days of treatment relative to fulvestrant. It is filed as functional, organism-based. The essentials: (§4)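 Female Swiss albino mice received EAC cells from donor ascitic fluid (~12.5 × 10^6/mL in sterile saline, 0.2 mL) i.m. into the left thigh. Treatment began at a palpable mass of ~100 mm3, given i.p. once weekly in 10% Tween 80 against vehicle and fulvestrant 5 mg/mouse controls. Caliper tumor volume = L × H² × 0.52. Mean ± SD, n=10, one-way ANOVA with Tukey-Kramer.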

Data set [4] relates to Ehrlich. Briefly: Antitumor activity against mouse EAC cells implanted in Swiss albino mouse assessed as increase in necrotic areas in outer zone of tumor mass at 10 mg/mouse, ip dosed once weekly starting 5 days after inoculation by hematoxylin and eosin staining-based assay. It is filed as functional, organism-based. In short, it runs like this:
(§5)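 EAC solid tumors in female Swiss albino mice, with weekly i.p. treatment in 10% Tween 80 against vehicle and fulvestrant controls. Tumors were collected on day 15, formalin-fixed, paraffin-embedded and stained with H&E. Necrotic index scored in 10 random fields per section per animal. n=10, one-way ANOVA with Tukey-Kramer.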

Data set [5] has as its system Ehrlich. Briefly: Antitumor activity against mouse EAC cells implanted in Swiss albino mouse assessed as induction of tumor degeneration in outer zone of tumor mass at 10 mg/mouse, ip dosed once weekly starting 5 days after inoculation by hematoxylin and eosin staining-based assay. It counts as functional, organism-based. In short, it runs like this:
as §5

In data set [6] the test system is Mus musculus. Briefly: Decrease in ER-alpha protein expression in tumors of Swiss albino mouse mouse implanted with mouse EAC cells at 5 mg/mouse, ip dosed once weekly starting 5 days after inoculation by immunohistochemical analysis relative to control. It is filed as functional. The arrangement: scale not given: the % may be the effect or the level left. The essentials:
as §2

Data set [7] concerns Ehrlich. Briefly: Antitumor activity against mouse EAC cells implanted in Swiss albino mouse assessed as reduction in viable tumor cell area in outer zone of tumor mass at 10 mg/mouse, ip dosed once weekly starting 5 days after inoculation by hematoxylin and eosin staining-based assay. It counts as functional, organism-based. In short, it runs like this:
as §5

The target of a further data set is T1, Estrogen receptor (Homo sapiens, UniProt P03372).
T1 sequence (P03372 whole entry): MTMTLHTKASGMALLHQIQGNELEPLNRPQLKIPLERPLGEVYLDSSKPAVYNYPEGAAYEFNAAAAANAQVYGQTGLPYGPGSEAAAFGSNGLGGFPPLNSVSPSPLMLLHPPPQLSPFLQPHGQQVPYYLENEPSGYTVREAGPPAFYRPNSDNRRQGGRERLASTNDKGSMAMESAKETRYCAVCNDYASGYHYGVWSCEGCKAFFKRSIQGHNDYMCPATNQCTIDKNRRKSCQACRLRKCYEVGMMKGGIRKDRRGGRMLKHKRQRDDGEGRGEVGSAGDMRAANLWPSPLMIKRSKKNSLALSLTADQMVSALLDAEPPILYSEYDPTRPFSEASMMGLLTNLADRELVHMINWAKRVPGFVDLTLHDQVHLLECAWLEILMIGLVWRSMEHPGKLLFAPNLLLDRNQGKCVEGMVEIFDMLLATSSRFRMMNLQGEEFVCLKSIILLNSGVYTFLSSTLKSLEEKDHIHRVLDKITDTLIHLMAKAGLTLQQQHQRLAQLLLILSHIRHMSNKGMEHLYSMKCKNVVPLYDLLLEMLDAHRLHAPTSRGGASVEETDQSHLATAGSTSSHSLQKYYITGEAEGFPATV
Briefly: Inhibition of estrogen receptor-alpha (unknown origin) by ELISA. A general note: In an ELISA, binding on a coated surface is turned into a signal by an enzyme label.

Data set [8] in a line: Acute toxicity in Swiss albino mouse assessed induction of behavioural changes at 10 mg/mouse, ip dosed once weekly. It counts as organism-based. To be noted: in vivo. In short, it runs like this:
as §1

Data set [9] in a line: Acute toxicity in Swiss albino mouse implanted with mouse EAC cells assessed effect on body weight at 5 to 10 mg/mouse, ip dosed once weekly starting 5 days after inoculation and measured up to 20 days after inoculation. It counts as organism-based. Conditions: in vivo. In short, it runs like this:
(§6)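 Female Swiss albino mice were given EAC cells from donor ascitic fluid, diluted in sterile saline to ~12.5 × 10^6/mL, 0.2 mL i.m. into the left thigh. Once-weekly i.p. dosing in 10% Tween 80 began at a palpable ~100 mm3 mass; controls got vehicle. Tumour volume (caliper, L × H² × 0.52) and body weight were taken over 15 days; n=10, mean ± SD, ANOVA/Tukey-Kramer.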

Data set [10] is described as follows: Acute toxicity in Swiss albino mouse assessed induction of toxic signs at 10 mg/mouse, ip dosed once weekly. It is filed as organism-based. Conditions: in vivo. The essentials:
as §1

The test system of data set [11] is Ehrlich. Briefly: Antitumor activity against mouse EAC cells implanted in Swiss albino mouse assessed as reduction in tumor size at 5 to 10 mg/mouse, ip dosed once weekly starting 5 days after inoculation and measured 9 and 12 days of treatment relative to fulvestrant. It counts as functional, organism-based. In short, it runs like this:
as §4

Data set [12] relates to Mus musculus. Briefly: Decrease in ER-alpha protein expression in tumors of Swiss albino mouse mouse implanted with mouse EAC cells at 10 mg/mouse, ip dosed once weekly starting 5 days after inoculation by immunohistochemical analysis relative to fulvestrant. It is filed as functional. Further details: scale not given: the % may be the effect or the level left. The essentials: as §2

Data set [13] has as its system Mus musculus. Briefly: Decrease in ER-alpha protein expression in tumors of Swiss albino mouse mouse implanted with mouse EAC cells at 5 mg/mouse, ip dosed once weekly starting 5 days after inoculation by immunohistochemical analysis relative to fulvestrant. It counts as functional. The arrangement: scale not given: the % may be the effect or the level left. In short, it runs like this:
as §2

The test system of data set [14] is Ehrlich. Briefly: Antitumor activity against mouse EAC cells implanted in Swiss albino mouse assessed as reduction in tumor volume at 10 mg/mouse, ip starting 5 days after inoculation dosed once weekly and measured on 15 days of treatment relative to fulvestrant. It is filed as functional, organism-based. The essentials: as §4
The test system of data set [15] is Ehrlich. Briefly: Antitumor activity against mouse EAC cells implanted in Swiss albino mouse assessed as induction of necrosis at 5 mg/mouse, ip dosed once weekly starting 5 days after inoculation by hematoxylin and eosin staining-based assay. It is filed as functional, organism-based. The essentials:
as §5

Data set [16] has as its system Ehrlich. Briefly: Antitumor activity against mouse EAC cells implanted in Swiss albino mouse assessed as focal necrotic areas in deeper parts of tumor mass at 10 mg/mouse, ip dosed once weekly starting 5 days after inoculation by hematoxylin and eosin staining-based assay. It is filed as functional, organism-based. In short, it runs like this: as §5
The test system of data set [17] is Ehrlich. Briefly: Antitumor activity against mouse EAC cells implanted in Swiss albino mouse assessed as viable cell area in deeper parts of tumor mass at 10 mg/mouse, ip dosed once weekly starting 5 days after inoculation by hematoxylin and eosin staining-based assay. It is filed as functional, organism-based. The essentials: as §5
Data set [18] concerns Ehrlich. Briefly: Antitumor activity against mouse EAC cells implanted in Swiss albino mouse assessed as reduction in tumor size at 5 mg/mouse, ip dosed once weekly starting 5 days after inoculation. It is filed as functional, organism-based. In short, it runs like this: as §6

Turning to `O=C(Nc1ccc2cc[nH]c2c1)c1cccc(C(F)(F)F)c1`, the Activity entry in [1] is reported as “Non-Toxic”; with Mus musculus [2], 35.3%; in the data set on Mus musculus [6] it was 64.71%; in data set [8], “Non-Toxic”; in data set [9], “Non-Toxic”; in data set [10], “Non-Toxic”. For the same compound, the results for the Activity with Mus musculus [12] and with Mus musculus [13] were 22.54% and 57.75%, respectively. The IC50 worked out at 30.6 µM with MCF7, 28.2 µM in the data set on T47D and 0.00176 µM at Estrogen receptor. Further, the result in the data set on Ehrlich [3], in the data set on Ehrlich [4], in the data set with Ehrlich [5], in the data set on Ehrlich [7] and in the data set with Ehrlich [11] was Active.
`O=S(=O)(Nc1ccc2cc[nH]c2c1)c1ccc(Br)cc1`: the IC50 is 37.8 µM with MCF7, 40.1 µM in the data set on T47D and 0.0227 µM against Estrogen receptor.
In the same order, the values of `O=C(Nc1ccc2cc[nH]c2c1)c1ccc(Br)cc1` are 38.1 µM, 63.7 µM and 0.00471 µM.
In the same order, the values of `O=C(Nc1ccc2cc[nH]c2c1)c1ccc(F)cc1` are 45.9 µM, 35.1 µM and 0.0695 µM.
In the same order, the values of `N#Cc1ccc(C(=O)Nc2ccc3cc[nH]c3c2)cc1` are 33.6 µM, 35.8 µM and 0.0024 µM.
Regarding `CC/C(=C(\c1ccccc1)c1ccc(OCCN(C)C)cc1)c1ccccc1` [TAMOXIFEN], the concentration for half-maximal inhibition (IC50) in the data set on MCF7 worked out at 42.4 µM; in the data set with T47D, 34.4 µM.
Consider `O=S(=O)(Nc1ccc2cc[nH]c2c1)c1ccc(F)cc1`, for which the Activity result is on record as “Non-Toxic” in data set [1]; 37.65% with Mus musculus [2]; 58.24% with Mus musculus [6]; “Non-Toxic” in data set [8]; “Non-Toxic” in [9]; “Non-Toxic” in data set [10]. For the same compound, the Activity was 25.35% in the data set with Mus musculus [12] and 50% in the data set on Mus musculus [13]. The outcome in the data set with Ehrlich [14], in the data set on Ehrlich [16], with Ehrlich [17] and in the data set with Ehrlich [11] was Active. In addition, the outcome with Ehrlich [15] was inactive. Also, the IC50 was found to be 30.9 µM in the data set on MCF7, 33 µM with T47D and 0.00331 µM at Estrogen receptor.
Consider `C[C@]12CC[C@@H]3c4ccc(O)cc4C[C@@H](CCCCCCCCC[S+]([O-])CCCC(F)(F)C(F)(F)F)[C@H]3[C@@H]1CC[C@@H]2O` (some centres undefined), for which, in the data set on Ehrlich [18], the result was Active.
As for `Cc1ccc(S(=O)(=O)Nc2ccc3cc[nH]c3c2)cc1`, the concentration for half-maximal inhibition (IC50) in the data set with MCF7 turned out to be 37.2 µM; in the data set with T47D it was 57.1 µM; on Estrogen receptor, 0.205 µM.
In the same order, the values of `O=C(Nc1ccc2cc[nH]c2c1)c1ccc(C(F)(F)F)cc1` are 63.4 µM, 51.3 µM and 0.00815 µM.
In the same order, the values of `O=S(=O)(Nc1ccc2cc[nH]c2c1)c1ccc(Cl)cc1` are 54 µM, 46.2 µM and 0.0444 µM.
In the same order, the values of `COc1ccc(S(=O)(=O)Nc2ccc3cc[nH]c3c2)cc1` are 57.2 µM, 45 µM and 0.00753 µM.
